NR2E3 ag-1 – activates human photoreceptor nuclear receptor NR2E3 | Q9Y5X4 | GST-NR2E3/biotin-RetCOR TR-FRET, 1536-well | actives 0.12% (n = 320,000) | inhibition of corepressor binding, % at 4.78 µM | AID 2300;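 active = percent inhibition above the cutoff of mean plus 3 SD of all tested compounds, set per screening campaign, cut at about 20% in these data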
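Material: NR2E3–RetCOR corepressor complex / Incubation: Compound–protein incubation for 5 h at 4 °C / Dosing: compound at 4.8 µM, single dose / Detection: time-resolved FRET / Benchmarks: high control biotin, low control 0.6% DMSO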
NR2E3 ag-2 – activates human NR2E3 receptor. CHO-S Gal4-NCOR/VP16-NR2E3 two-hybrid, luciferase. inhibition of corepressor binding, % at 3.98 µM. actives 0.35% (n = 360,000). AID 602229;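 active = inhibition above the mean of all tested compounds plus 3 SD, cut at about 70% in these data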;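 note: higher means lower luciferase signal from less NR2E3 corepressor binding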
PG9 Ab binder – small molecules binding HIV-1 gp120 antibody PG9; actives 0.43% (n = 360,000); inhibition, % at 6.7 µM; AID 624416; TR-FRET gp120-PG9 antibody binding; in the data active = inhibition above about 8.5%
rCAG RNA binder – r(CAG) repeat RNA binding | inhibition, % at 3 µM | TO-PRO-1 dye displacement fluorescence | actives 1.3% (n = 370,000);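 active = inhibition above the plate cutoff, the mean of all test compounds on that plate plus 3 SD, cut at about 35% in these data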;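 note: higher means more dye released from RNA so lower well fluorescence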
Rev-erbA mod – modulates human Rev-erb alpha binding to DNA; actives 0.79% (n = 370,000); Rev-erbα–FITC-DNA binding, fluorescence polarization, 90 min; activity, % at 10 µM; P20393;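 active = activity above about 14%, limit read from the data; passing the limit was not always enough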
Target sequence (P20393 whole entry, looked up): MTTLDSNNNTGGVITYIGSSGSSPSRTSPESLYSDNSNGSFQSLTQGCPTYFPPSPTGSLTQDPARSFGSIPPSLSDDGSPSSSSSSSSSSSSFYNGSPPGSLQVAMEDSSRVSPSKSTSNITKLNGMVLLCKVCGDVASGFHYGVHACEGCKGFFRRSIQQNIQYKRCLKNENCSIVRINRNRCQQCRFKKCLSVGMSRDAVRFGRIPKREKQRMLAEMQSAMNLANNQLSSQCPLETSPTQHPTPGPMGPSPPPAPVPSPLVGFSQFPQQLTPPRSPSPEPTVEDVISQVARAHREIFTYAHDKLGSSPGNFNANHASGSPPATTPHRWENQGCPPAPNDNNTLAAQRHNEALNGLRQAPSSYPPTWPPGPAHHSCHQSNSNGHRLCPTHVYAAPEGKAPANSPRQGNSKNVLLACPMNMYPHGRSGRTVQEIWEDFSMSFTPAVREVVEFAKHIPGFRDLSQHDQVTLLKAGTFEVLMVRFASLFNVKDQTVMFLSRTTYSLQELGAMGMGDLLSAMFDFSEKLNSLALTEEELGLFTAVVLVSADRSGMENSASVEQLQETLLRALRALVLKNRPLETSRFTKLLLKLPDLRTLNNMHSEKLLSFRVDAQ
PG9 binder conf – confirmation of small molecules binding HIV-1 gp120 antibody PG9; actives 90% (n = 1,500); shares compounds with PG9 Ab binder; inhibition, % at 6.7 µM; TR-FRET PG9 antibody binding, biochemical; in the data active = inhibition above about 9%
PGV04 counter – binds control antibody PGV04 in PG9 binder counter-screen | TR-FRET PGV04 antibody-gp120 binding, biochemical | actives 95% (n = 1,500) | shares compounds with PG9 Ab binder | inhibition, % at 6.7 µM | AID 651604; in the data active = inhibition above about 9.5%
Rev-erbA confirm – Rev-erb alpha (human) modulation, hit confirmation. shares compounds with Rev-erbA mod. Rev-erb alpha FITC-DNA binding, fluorescence polarization, 90 min. activation, % at 25 µM. actives 61% (n = 3,000);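 active = activation at or above a set limit, or at least 3 SD above the negative control mean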
RORg DNA counter – affects RORgamma DNA binding in a Rev-erb alpha counter-screen. shares compounds with Rev-erbA mod. purified RORgamma protein-FITC-DNA binding, fluorescence polarization. IC50, µM. actives 8% (n = 910). AID 1259320;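 active = Compounds whose fitted half-maximal concentration for disrupting protein-DNA binding is below 10 micromolar; the record names Rev-erb in its text, so the target is in doubt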
Numbers stand for hits; - = inactive; . = no result shown. A selection: hits, their analogues and other compounds. The true share with any hit is near 2.6%.

SMILES	NR2E3 ag-1	NR2E3 ag-2	PG9 Ab binder	rCAG RNA binder	Rev-erbA mod	PG9 binder conf	PGV04 counter	Rev-erbA confirm	others
CC#CCOCC1CNC(=O)O1 (stereo not given)	.	-	-	-	-	.	.	.
COC(=O)C1=C(C)N(C)C(=NCc2cccc(C(F)(F)F)c2)NC1c1ccccc1C(F)(F)F (stereo not given)	.	.	-	-	-	.	.	.
O=C(c1cc(COc2c(F)cccc2F)on1)N1CC[C@@H]2CCCC[C@H]2C1	.	-	-	-	-	.	.	.
CCOC(=O)CSc1nnc(-c2cccs2)n1-c1ccccc1	-	-	-	-	-	.	.	.
COc1ccc(CNC(=O)CCNC(=O)C2CCN(S(=O)(=O)c3ccc(OC)cc3)CC2)cc1	.	-	-	-	-	.	.	.
COc1ccc(N2CCN(C(=O)c3ccc4c(c3)CCN4S(C)(=O)=O)CC2)cc1	.	-	-	-	-	.	.	.
CCOC(=O)C1=CCN(S(=O)(=O)c2ccc(C)cc2)C1c1ccccc1 (stereo not given)	.	-	-	-	-	.	.	.
COc1ccccc1N(C)S(=O)(=O)c1ccc(C(=O)Nc2nc(C)c(C(C)=O)s2)cc1	-	-	40	-	104	41	61	87	RORg DNA counter=-
COC(=O)c1sc(NC(=O)c2c(OC)cccc2OC)c(C#N)c1C	-	-	14	-	26	20	29	29
CCC(C)n1c(=O)c(C(=O)Nc2ccccc2S(N)(=O)=O)c(O)c2ccccc21 (stereo not given)	-	-	14	-	54	14	23	31
COCCN1C(=O)CCC1(C)C(=O)Nc1ccc2ccccc2c1 (stereo not given)	.	-	-	-	-	.	.	.
CCCCCC(=O)N1C[C@@H](n2cc(C3CC3)nn2)[C@H](O)C[C@@H]1c1ccccc1	.	-	-	-	-	.	.	.
C[C@H](NC(=O)c1ncn2c1c(=O)[nH]c1ccc(Br)cc12)c1ccccc1	.	-	20	-	133	43	52	24
N#Cc1c(N)nc(SCC(=O)NCCc2ccccc2)c(C#N)c1-c1cccs1	-	-	40	-	52	38	62	43	RORg DNA counter=-
Cc1ccc(NC(=O)Nc2nc3ccc(S(C)(=O)=O)cc3s2)cc1	.	-	34	-	19	31	42	-
Cc1ccc(C(=O)Nc2nc3ccc(S(C)(=O)=O)cc3s2)cc1C	-	-	21	-	26	32	51	21
CCN(C(=O)COC(=O)c1cc(-c2ccccc2)nc2ccc(Br)cc12)C1CCS(=O)(=O)C1 (stereo not given)	-	-	12	-	42	23	32	43
Cc1ccccc1OCC(=O)Nc1ccc2c(c1)C(=O)c1ccccc1C2=O	-	-	25	-	273	73	91	221	RORg DNA counter=6.9
O=C(COc1ncnc2ccc(Br)cc12)NCc1ccc2c(c1)OCO2	-	-	41	-	58	40	59	50	RORg DNA counter=-
CC(C)(Cc1cc(CC(C)(C)C(=O)O)cc(C(C)(C)C)c1)C(=O)O	-	-	-	-	-	.	.	.
O=C(Cn1cc(COc2ccccc2C(F)(F)F)nn1)c1ccc(O)cc1	.	-	-	-	-	.	.	.
Cc1ccc(C(=O)OCc2cc3ccccc3[nH]c2=O)cc1	-	-	15	-	23	24	31	17
CC(C)N1CCC1(C)C(=O)Nc1ccc2cn[nH]c2c1 (stereo not given)	.	-	-	-	-	.	.	.
COc1ccc(C(=O)Nc2nc3ccc(S(C)(=O)=O)cc3s2)cc1OC	-	-	22	-	30	28	40	25
COc1ccccc1Cc1c(-c2ccccc2)nc2ccc(C)cn12	.	.	-	-	-	.	.	.
SMILES	NR2E3 ag-1	NR2E3 ag-2	PG9 Ab binder	rCAG RNA binder	Rev-erbA mod	PG9 binder conf	PGV04 counter	Rev-erbA confirm	others
CCOC(=O)c1sc(NC(=O)CSc2nc3c(cc2C#N)CCCCCC3)c(C#N)c1C	-	-	-	-	-	.	.	.
O=C(COc1ccccc1O)Nc1ccccc1Cl	-	-	-	-	-	.	.	.
CCOC(=O)c1cc(C(=O)OCC)c2cc(Br)ccc2n1	-	-	11	-	40	12	17	38	RORg DNA counter=-
O=C1c2cccc3cccc(c23)C(=O)N1Cc1ccccc1	-	-	51	-	36	60	69	-
CC(=O)Nc1ccc(S(=O)(=O)Nc2nc(C)nc3sc(C)c(C)c23)cc1	.	-	-	-	-	.	.	.
Cc1cccc(NC(=O)CSc2nc(C)c(CC(=O)c3ccc(Br)cc3)c(C)c2C#N)c1C	-	-	9.2	-	82	21	30	31
COc1ccc(-n2nc(C(=O)NCC(=O)Nc3ccc(F)cc3)c3ccccc3c2=O)cc1	-	-	11	-	39	17	25	-
COC(=O)C[C@@H]1CC[C@H]2[C@H](COc3ccc(NC(=O)Nc4ccc(C#N)cc4)cc3C(=O)N2C)O1	.	.	.	-	-	.	.	.
Cc1ccc(OCc2cc(C(=O)N3CCCCCCC3)no2)cc1C	-	-	-	-	-	.	.	.
Cc1nc(SCC(=O)Nc2ccc(F)cc2)c(C#N)c(C)c1CC(=O)c1ccc(Br)cc1	-	-	8.7	-	70	26	35	-
COC(=O)Cn1c(=NC(=O)c2ccc(OC)c(OC)c2)sc2cc(OC)ccc21	-	-	33	-	64	61	75	31	RORg DNA counter=-
COc1cc(C(=O)Nc2nnc(C)s2)cc(OC)c1OC	-	-	-	-	-	.	.	.
CCc1ccc(NC(=O)CNC(=O)c2nn(-c3ccc(OC)cc3)c(=O)c3ccccc23)cc1	-	-	-	-	-	.	.	.
CCc1nc2ccccc2c(C(=O)OCc2nc3ccccc3c(=O)[nH]2)c1C	.	-	25	-	32	14	17	28	RORg DNA counter=-
C=CCN1[C@@H](C)[C@@H](c2ccccc2)Oc2c(Cl)cccc2S1(=O)=O	.	.	-	-	-	.	.	.
Cn1c(SCC(=O)Nc2cccc(C(=O)O)c2)nnc1-c1cc2cc(Br)ccc2o1	-	-	-	-	-	.	.	.
Cc1cc(-n2c(SCC(=O)NCc3cccs3)nc3n[nH]c(C)c3c2=N)ccc1Cl	-	-	38	-	43	33	44	28
Cc1cc(-n2c(SCC(=O)Nc3ccc(Br)cc3)nc3n[nH]c(C)c3c2=N)ccc1Cl	-	-	24	-	37	21	29	22
CCCNC(=O)C1(C)CCCN(C(=O)c2c(C)noc2C)C1 (stereo not given)	.	-	-	-	-	.	.	.
O=C(O)C[C@H](O)C(=O)O	.	.	.	.	-	.	.	.
